TRPC4 inh: inhibitors of mouse TRPC4 channel, primary screen, Fluo4 calcium, HEK293 TRPC4beta/mu-opioid cells. DAMGO-evoked Fluo4 calcium flux; hits give low values. B-score at 10 µM. actives 0.39% (n = 300,000). Short transient receptor potential channel 4 (Mus musculus), Q9QUQ5;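 active = B-score over 3 SD under the library average, no early fluorescence shift, positive overall ratio signal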
Target sequence (Q9QUQ5 whole entry, looked up): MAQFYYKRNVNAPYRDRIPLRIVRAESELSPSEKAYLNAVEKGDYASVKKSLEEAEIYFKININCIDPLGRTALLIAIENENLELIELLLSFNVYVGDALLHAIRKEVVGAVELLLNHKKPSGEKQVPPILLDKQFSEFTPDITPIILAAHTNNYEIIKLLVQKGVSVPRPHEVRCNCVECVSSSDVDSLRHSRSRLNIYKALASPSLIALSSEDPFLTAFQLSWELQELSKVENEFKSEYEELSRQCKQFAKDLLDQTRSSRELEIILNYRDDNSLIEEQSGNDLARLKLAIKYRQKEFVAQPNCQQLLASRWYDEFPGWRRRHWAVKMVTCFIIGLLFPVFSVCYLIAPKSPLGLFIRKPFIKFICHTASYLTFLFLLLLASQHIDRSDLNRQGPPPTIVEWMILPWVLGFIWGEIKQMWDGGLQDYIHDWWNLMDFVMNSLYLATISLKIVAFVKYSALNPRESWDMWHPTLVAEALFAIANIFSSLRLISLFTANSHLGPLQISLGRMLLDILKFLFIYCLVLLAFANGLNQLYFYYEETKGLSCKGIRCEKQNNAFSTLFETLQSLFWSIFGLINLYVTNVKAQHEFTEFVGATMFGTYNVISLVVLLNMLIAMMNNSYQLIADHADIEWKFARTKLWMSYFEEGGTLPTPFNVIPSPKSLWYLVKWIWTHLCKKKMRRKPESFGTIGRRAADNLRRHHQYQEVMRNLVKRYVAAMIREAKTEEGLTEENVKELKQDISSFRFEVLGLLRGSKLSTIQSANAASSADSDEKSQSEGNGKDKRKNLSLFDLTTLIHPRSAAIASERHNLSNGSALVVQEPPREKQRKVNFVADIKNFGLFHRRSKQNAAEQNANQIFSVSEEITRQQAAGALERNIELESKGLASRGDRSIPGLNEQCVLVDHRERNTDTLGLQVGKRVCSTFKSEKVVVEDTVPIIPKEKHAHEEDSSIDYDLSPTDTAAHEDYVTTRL
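Signal: kinetic Fluo4 fluorescence imaging of calcium influx. Material: stable TRPC4beta/mu-opioid receptor HEK293 cells. Probe or stimulus: DAMGO in two steps, submaximal then maximal.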
TRPC4 potent: positive allosteric modulators of TRPC4, primary screen, cell-based, mouse TRPC4beta, HEK293 mu-opioid, Fluo-4 calcium. DAMGO EC20, Fluo-4 Ca2+ flux; hits give high values. B-score at 10 µM. actives 0.42% (n = 310,000). AID 2227, 2009;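 active = B-score of calcium response area above 5 SD of library B-scores, with initial fluorescence ratio within 5 SD of library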;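 also: B-score of integrated fluorescence ratio over time as area under calcium response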
TRPC6 inh: mouse TRPC6 channel inhibitors, primary screen, cell-based, HEK293, membrane potential dye | Short transient receptor potential channel 6 (Mus musculus), Q61143 | ACh-evoked depolarization; hits give low values | B-score at 10 µM | actives 1.1% (n = 310,000) | AID 2553, 2010;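 active = B-score under library mean minus 3 SD, initial fluorescence not abnormally high, positive integrated signal ratio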;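 also: B-score derived from integrated fluorescence ratio over the kinetic read; more negative B-score means stronger inhibition of depolarization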
TRPC6 activator: mouse TRPC6 channel activators, primary screen, cell-based, HEK293, membrane potential dye | Short transient receptor potential channel 6 (Mus musculus), Q61143 | HEK293-TRPC6 membrane potential dye fluorescence; hits give high values | B-score at 10 µM | actives 0.13% (n = 310,000);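 active = B-score of the integrated fluorescence ratio above library mean plus 3 SD, and starting fluorescence ratio within library mean plus 5 SD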;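 also: higher score means more depolarization so channel activation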
TRPC4 act: activators of mouse TRPC4 channel, primary screen, Fluo4 calcium, HEK293 TRPC4beta/mu-opioid cells. Short transient receptor potential channel 4 (Mus musculus), Q9QUQ5. Fluo4 calcium fluorescence; hits give high values. B-score at 10 µM. actives 0.49% (n = 310,000);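 active = B-score above 5 SD of library B-scores, and initial fluorescence ratio not above library mean plus 5 SD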;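 also: positive B-score marks a calcium rise read as TRPC4 activation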
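Incubation: 45 min room-temperature Fluo4 loading, 110 s read / System: HEK293 cells stably co-expressing mouse TRPC4beta and mu-opioid receptor / Signal: Fluo4 fluorescence, kinetic / Control set: buffer (low) and maximal DAMGO (high) / Measure: integrated baseline-normalised fluorescence ratio, converted to per-well B score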
An asterisk follows results filed as active; i = inactive; · = not tested or not shown. A selection: hits, their analogues and other compounds. The true share with any hit is near 2.3%.

SMILES	TRPC4 inh	TRPC4 potent	TRPC6 inh	TRPC6 activator	TRPC4 act
COc1ccc(S(=O)(=O)Nc2ccccc2C(=O)NCc2ccco2)cc1	i	i	i	i	i
O=C(CCc1cn2ccccc2n1)NC1CCCc2c1cnn2-c1ccccc1F (configuration not stated)	i	i	i	i	i
COc1cccc(/C=C/C(=O)NNC(=O)CCN2CCN(Cc3ccccc3)CC2)c1	i	12*	i	i	48*
CCOC(=O)C(CCCCCOc1ccccc1[N+](=O)[O-])C(=O)OCC	-6*	i	i	i	i
Cc1ccc(-c2nc(CS(=O)CC(=O)NCCCN3CC(C)CC(C)C3)c(C)o2)cc1 (configuration not stated)	i	i	i	i	62*
Cc1cc(Cl)c(OCCCN(C)C)c(Br)c1	i	i	i	i	i
O=C(NC(C(=O)N/N=C/c1cccnc1)c1n[nH]c(=O)c2ccccc12)c1ccccc1 (configuration not stated)	i	i	i	i	53*
CCOc1ccc(NC(=S)c2ccc3ccccc3n2)cc1	i	i	i	i	i
C=CCSc1nc2c(c(=O)[nH]c(=O)n2C)n1C/C=C(/C)Cl	-7*	i	i	i	i
O=C(N/N=C\C=C\c1ccc2c(c1)OCO2)C1COc2cc3ccccc3cc2O1 (configuration not stated)	i	12*	i	i	i
Cc1ccnc(NC(=O)Cn2cc([N+](=O)[O-])cn2)c1	-8*	i	i	i	i
COC(=O)c1cccc2c1-c1ccccc1/C2=N/O	-7*	i	i	i	i
Cc1cc(OCCCCCN2CCCC2)ccc1Cl	i	i	i	i	i
CC(C)(C)c1ccccc1OCCCCCn1ccnc1	i	42*	i	i	i
CN(C)S(=O)(=O)c1cccc(NC(=O)CSc2cccc3cccnc23)c1	i	i	i	i	i
c1ccc(-c2ncc(CN3CCN(c4ccccn4)CC3)[nH]2)cc1	-6*	i	i	i	i
NC(=O)c1nsc(C(=O)N(Cc2ccc(F)cc2)C(C(=O)NCC2CCCO2)c2ccc(O)cc2)c1N (configuration not stated)	-10*	i	i	i	i
O=C(OCCOc1ccccc1)c1n[nH]c2ccccc12	i	i	i	i	i
Cc1ccc2oc(C(=O)N3CCC(O)(c4ccccc4)CC3)c(C)c2c1	i	15*	i	i	i
CCOc1c(C)cnc2c1c(=O)n(Cc1ccc(Cl)cc1)c(=O)n2C	i	i	i	i	i
Oc1ccc(-c2[nH]ncc2-c2cnn(-c3ccccc3)c2)c(O)c1	-5*	i	i	i	i
COc1ccc(C2Nc3ccccc3C(=O)N2Cc2ccco2)cc1COc1ccccc1F (configuration not stated)	i	i	i	i	i
C/C(=N/Nc1ccnc2cc(Cl)ccc12)c1ccc(O)cc1	i	i	i	i	i
O=C1OC(N2CCN(C/C=C/c3ccccc3)CC2)c2ccccc21 (configuration not stated)	i	i	i	i	83*
COc1cccc(CNc2cnc3ccccc3c2)c1O	i	i	i	i	i
SMILES	TRPC4 inh	TRPC4 potent	TRPC6 inh	TRPC6 activator	TRPC4 act
CCn1c(/C=C/c2ccccc2)nc2ccccc21	i	i	i	i	i
Cc1nc2c3cc(Cl)ccc3n(CCN3CCCCC3)c2s1	-6*	i	i	i	i
O=C(Cc1ccc(Cl)cc1)NNC(=O)c1ccco1	i	i	i	i	i
COc1ccccc1/C=C/CN1CCCC(CCC(=O)NCc2ccc(F)c(F)c2)C1 (configuration not stated)	i	i	i	i	118*
COc1ccc(NC(=O)/C(C#N)=C/c2ccc(OCCN3CCOCC3)c(OC)c2)c(OC)c1	i	i	i	i	i
c1ccc2c(c1)nnn2-c1ncnc2sc3c(c12)CCCC3	-6*	i	i	i	i
Cc1ccc(SCCC(=O)NCCSCc2ccco2)cc1	i	i	i	i	i
COC(=O)CCCNC(=O)c1ccccn1	i	i	i	i	i
Cc1cccc(CN(C)CCc2ccccn2)c1	i	i	i	i	i
CCNc1nc(NC(C)C)nc(NS(=O)(=O)c2ccc(C)cc2)n1	i	i	i	i	i
CN(C)C(=O)CN1C(=O)NC2(CCc3ccccc32)C1=O (configuration not stated)	i	i	i	i	i
Cc1cc(Cl)ccc1C(=O)C1CCCN(C(=O)c2cncs2)C1 (configuration not stated)	i	i	i	i	i
CCCN(CCC)CCCNC(=S)Nc1ccc2nc3n(c(=O)c2c1)CCCCC3	i	14*	i	i	i
N#CCC(=O)N/N=C/c1cc(-c2ccccc2)n(-c2ccc(Cl)cc2)c1-c1ccccc1	i	i	i	i	i
Cc1[nH]c2ccccc2c1SCCN	i	i	i	i	i
COc1ccc(/C=C/CN2CCCC(C(=O)c3ccc(OC)c(F)c3)C2)cc1 (configuration not stated)	i	i	i	i	131*
Cc1cc(Cl)cc(C)c1OCCCCn1ccnc1	i	i	i	i	106*
Cc1n[nH]c(C)c1CCCCOc1ccccc1	-7*	i	i	i	i
O=C(Cc1ccc(F)cc1)NCc1cccnc1	i	i	i	i	i
Clc1ccc(SCCn2ccnc2)cc1	i	i	i	i	63*
COc1cc(/C=C(\NC(=O)c2ccccc2)C(=O)NC(C(=O)O)c2ccccc2)cc(OC)c1OC (configuration not stated)	i	i	i	i	i
O=C(NC(=S)N1CCN(c2ccc([N+](=O)[O-])cc2Cl)CC1)c1ccco1	i	12*	i	i	i
Cc1ccc(-n2cc(CNCC3CC(=O)N(C4CC4)C3)c(-c3cccc(C)c3)n2)cc1 (configuration not stated)	i	i	i	i	153*
COc1ccc(NC(=O)CSc2nc3[nH]ncc3c(=O)[nH]2)c(OC)c1	i	i	i	i	i
CN(C)S(=O)(=O)c1ccc(C(=O)N2CC(=O)Nc3ccc(F)cc3C2c2ccc(F)cc2)cc1 (configuration not stated)	i	i	i	i	i
